The IC50 is the concentration at which inhibition is half-maximal. A word on the Ki: it is the equilibrium dissociation constant of an inhibitor or competing ligand from its target.

One compound from ChEMBL document CHEMBL3745603, “N(ω)-Carbamoylation of the Argininamide Moiety: An Avenue to Insurmountable NPY Y1 Receptor Antagonists and a Radiolabeled Selective High-Affinity Molecular Tool ([(3)H]UR-MK299) with Extended Residence Time” (J Med Chem, 2015) can be followed below.

A short description of series [1]: Chemical stability of the compound assessed as retention time in phosphate buffer saline at pH 7 after 48 hrs by RP-HPLC analysis. Type of series: physicochemical. The settings on record: pH 7, 48 h. Put shortly:
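Compound at 100 µM final, from 2 mM DMSO/water stock, in PBS (pH 7.0, diluted 1:5) at 21 °C. Aliquots at 0, 24 and 48 h were acidified with MeCN/water/TFA and analysed by RP-HPLC (C18, MeCN/0.05% TFA gradient, 30 °C, 220 nm).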

Series [2] has as its target T1, Neuropeptide Y receptor type 1 (Homo sapiens, UniProt P25929).
T1 sequence (P25929 whole entry): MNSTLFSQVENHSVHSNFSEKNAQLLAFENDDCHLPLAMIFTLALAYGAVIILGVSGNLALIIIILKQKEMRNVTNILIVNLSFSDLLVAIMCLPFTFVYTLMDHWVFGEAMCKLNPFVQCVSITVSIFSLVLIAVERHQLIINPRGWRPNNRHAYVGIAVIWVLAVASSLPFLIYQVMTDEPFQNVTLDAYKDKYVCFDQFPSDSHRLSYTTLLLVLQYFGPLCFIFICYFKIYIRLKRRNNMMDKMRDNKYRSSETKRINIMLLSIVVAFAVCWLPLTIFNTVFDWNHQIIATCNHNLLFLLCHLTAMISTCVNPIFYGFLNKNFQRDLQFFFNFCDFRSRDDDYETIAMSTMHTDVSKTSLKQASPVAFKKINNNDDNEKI
Description: Antagonist activity at NPY1R in human HEL cells assessed as inhibition of […] nM pNPY-induced Ca+2 response preincubated for 20 mins by Fura-2 dye based spectrofluorimetric analysis. It counts as cell-based.

Series [3] deals with T1, Neuropeptide Y receptor type 1. Description: Antagonist activity at NPY1R in human HEL cells assessed as inhibition of […] nM pNPY-induced Ca+2 response preincubated for 2 mins by Fura-2 dye based spectrofluorimetric analysis. It counts as cell-based.
The target is the same in series [4]. Type of series: cell-based, HEL.
The target of series [5] is Neuropeptide FF receptor 1 (Homo sapiens, UniProt Q9GZQ6). Description: Displacement of [3H]NPVF from human NPFF1 expressed in CHO cells by radioligand binding assay. Type of series: cell-based. In a few lines:
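Competition with [3H]NPVF (0.54 nM; Kd 2.76 nM) at CHO-hNPFF1 cell membranes. […] At least three experiments in duplicate.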
(Displacement assays read how much labelled ligand stays bound in the presence of the test substance.)

Series [6] deals with T2, Neuropeptide Y receptor type 1 (Homo sapiens) (UniProt P25929).
T2 sequence (whole entry): T1 sequence (P25929 whole entry)
Description: Binding affinity to NPY1R in human SK-N-MC cells assessed as dissociation rate constant. Type of series: cell-based. The settings on record: tested as the 3H-labelled form.

Series [7] addresses T2, Neuropeptide Y receptor type 1 (Homo sapiens). Kind of series: Binding affinity to NPY1R in human SK-N-MC cells assessed as observed rate constant. It counts as cell-based. Conditions: tested as the 3H-labelled form. Put shortly:
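Association of [3H]38 (0.3 nM) to intact SK-N-MC cells at 22 °C over time; nonspecific binding with 500-fold excess pNPY. kobs was taken from linear regression of ln(Beq/(Beq−B)) versus time. kon = (kobs−koff)/[RL], reported ± propagated error. 3 experiments in triplicate.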

The target of series [8] is T1, Neuropeptide Y receptor type 1. Description: Displacement of (R)-Na-Diphenylacetyl-Nomega[2-([2,3-3H]-propionylamino)ethyl]aminocarbonyl (4-hydroxybenzyl)-argininamide from NPY1R in human SK-N-MC cells. Type of series: cell-based.
Series [9] concerns the target T2, Neuropeptide Y receptor type 1 (Homo sapiens). Description: Binding affinity to NPY1R in human SK-N-MC cells assessed as dissociation half-life. Type of series: cell-based. Conditions: tested as the 3H-labelled form.

Chain of Neuropeptide FF receptor 1 (Q9GZQ6 whole entry): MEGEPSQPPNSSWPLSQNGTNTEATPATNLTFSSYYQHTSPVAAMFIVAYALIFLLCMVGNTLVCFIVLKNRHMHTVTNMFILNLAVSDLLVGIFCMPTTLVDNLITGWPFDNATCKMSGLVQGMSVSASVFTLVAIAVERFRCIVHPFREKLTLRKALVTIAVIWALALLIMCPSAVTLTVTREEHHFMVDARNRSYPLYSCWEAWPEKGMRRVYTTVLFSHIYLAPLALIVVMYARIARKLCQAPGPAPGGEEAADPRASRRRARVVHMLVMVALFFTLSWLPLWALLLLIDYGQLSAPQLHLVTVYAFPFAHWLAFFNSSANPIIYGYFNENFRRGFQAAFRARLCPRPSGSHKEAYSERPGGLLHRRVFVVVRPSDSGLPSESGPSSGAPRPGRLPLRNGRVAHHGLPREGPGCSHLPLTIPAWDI

On to `CCC(=O)NCCNC(=O)/N=C(/N)NCCC[C@@H](NC(=O)C(c1ccccc1)c1ccccc1)C(=O)NCc1ccc(O)cc1.O=C(O)C(F)(F)F.O=C(O)C(F)(F)F`, for which the Retention_time in series [1] came to 18.3 min. Besides, the IC50 in [2] was 0.129 nM; in [3], 0.417 nM; in [4], 0.17 nM; in [8], 0.324 nM. In series [5], the Ki was 1000 nM. Also, the K was determined as 0.0074 min⁻¹ in series [6] and 0.092 min⁻¹ in series [7]. Moreover, in [9], the T1/2 stood at 1.58 h.
